Reference: ChEMBL document CHEMBL2384906, “Biological activity, design, synthesis and structure activity relationship of some novel derivatives of curcumin containing sulfonamides” (Eur J Med Chem, 2013)
Values after ≈ are worked out from the molar mass of the structure shown. Active and inactive are the calls of the source. The rule behind the calls is not given here.

What was measured:
Mus musculus = assay: Antiinflammatory activity in mouse assessed as inhibition of carrageenan-induced increase in paw volume at 200 mg/kg administered 1 hr prior to carrageenan challenge measured after 3 hrs relative to control; assay type: functional
In short: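 Mice were fasted 2 h and placed in groups of five. Controls received saline i.p. Phenylbutazone was given at 100 mg/kg i.p., curcumin at 200 mg/kg i.p., and derivatives at 200 mg/kg. After 1 h, 0.1 mL of 1% carrageenan in saline was injected subplantar into the right hind paw. Paw volume was followed by plethysmometer for 3 h, and % inhibition was calculated as (Vc − Vt)/Vc × 100.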

HCT-116 = assay: Cytotoxicity against human HCT116 cells after 24 hrs by MTT assay; assay type: functional, cell-based
In short: (§1)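 The MTT assay seeded 5 × 10⁴ cells per well and grew them 24 h in RPMI 1640 with compound at 2.5–200 µM. Medium without cells was the blank and adriamycin the positive control. MTT was added for 4 h at 37 °C, formazan was solubilised, and absorbance was read at 570 nm. IC50 is the concentration that cuts viability 50% against untreated cells.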

QG-56 = assay: Cytotoxicity against human QG56 cells after 24 hrs by MTT assay; assay type: functional, cell-based; in short: as §1
HeLa = assay: Cytotoxicity against human HeLa cells after 24 hrs by MTT assay; assay type: functional, cell-based; in short: as §1
HepG2 = assay: Cytotoxicity against human HepG2 cells after 24 hrs by MTT assay; assay type: functional, cell-based; in short: as §1
Trichoderma viride [1] = assay: Antifungal activity against Trichoderma viride MTCC 1107 after 48 hrs; assay type: functional; conditions: MTCC 1107, 48 h
Trichoderma viride [2] = assay: Antifungal activity against Trichoderma viride MTCC 1107 assessed as zone of inhibition at 20 uM after 48 hrs by disc diffusion method; assay type: functional; conditions: MTCC 1107, 48 h, read-out: IZ
In short: (§2)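 Spores from 4-day potato dextrose agar cultures, suspended in sterile water at 1.5 × 10⁵ CFU/mL. 0.2 mL was spread on potato dextrose agar. 5 mm filter-paper discs soaked with test compound were laid on the lawn. Incubation was 48 h at 28 °C, then the inhibition zone was measured in mm. Fluconazole was the positive control and acetone the negative control.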

Trichoderma viride [3] = assay: Antifungal activity against Trichoderma viride MTCC 1107 assessed as zone of inhibition at 40 uM after 48 hrs by disc diffusion method; assay type: functional; conditions: MTCC 1107, 48 h, read-out: IZ; in short: as §2
Trichoderma viride [4] = assay: Antifungal activity against Trichoderma viride MTCC 1107 assessed as zone of inhibition at 80 uM after 48 hrs by disc diffusion method; assay type: functional; conditions: MTCC 1107, 48 h, read-out: IZ; in short: as §2
Curvularia lunata [5] = assay: Antifungal activity against Curvularia lunata MTCC 581 after 48 hrs; assay type: functional; conditions: MTCC 581, 48 h
Curvularia lunata [6] = assay: Antifungal activity against Curvularia lunata MTCC 581 assessed as zone of inhibition at 20 uM after 48 hrs by disc diffusion method; assay type: functional; conditions: MTCC 581, 48 h, read-out: IZ; in short: as §2
Curvularia lunata [7] = assay: Antifungal activity against Curvularia lunata MTCC 581 assessed as zone of inhibition at 40 uM after 48 hrs by disc diffusion method; assay type: functional; conditions: MTCC 581, 48 h, read-out: IZ; in short: as §2
Aspergillus flavus [8] = assay: Antifungal activity against Aspergillus flavus MTCC 1021 after 48 hrs; assay type: functional; conditions: MTCC 1021, 48 h
Curvularia lunata [9] = assay: Antifungal activity against Curvularia lunata MTCC 581 assessed as zone of inhibition at 80 uM after 48 hrs by disc diffusion method; assay type: functional; conditions: MTCC 581, 48 h, read-out: IZ; in short: as §2
Aspergillus flavus [10] = assay: Antifungal activity against Aspergillus flavus MTCC 1021 assessed as zone of inhibition at 20 uM after 48 hrs by disc diffusion method; assay type: functional; in short: as §2
Aspergillus flavus [11] = assay: Antifungal activity against Aspergillus flavus MTCC 1021 assessed as zone of inhibition at 40 uM after 48 hrs by disc diffusion method; assay type: functional; conditions: MTCC 1021, 48 h, read-out: IZ; in short: as §2
Aspergillus flavus [12] = assay: Antifungal activity against Aspergillus flavus MTCC 1021 assessed as zone of inhibition at 80 uM after 48 hrs by disc diffusion method; assay type: functional; conditions: MTCC 1021, 48 h, read-out: IZ; in short: as §2
Aspergillus niger [13] = assay: Antifungal activity against Aspergillus niger MTCC 1108 after 48 hrs; assay type: functional; conditions: MTCC 1108, 48 h
Aspergillus niger [14] = assay: Antifungal activity against Aspergillus niger MTCC 1108 assessed as zone of inhibition at 20 uM after 48 hrs by disc diffusion method; assay type: functional; in short: as §2
Aspergillus niger [15] = assay: Antifungal activity against Aspergillus niger MTCC 1108 assessed as zone of inhibition at 40 uM after 48 hrs by disc diffusion method; assay type: functional; conditions: MTCC 1108, 48 h, read-out: IZ; in short: as §2
Aspergillus niger [16] = assay: Antifungal activity against Aspergillus niger MTCC 1108 assessed as zone of inhibition at 80 uM after 48 hrs by disc diffusion method; assay type: functional; conditions: MTCC 1108, 48 h, read-out: IZ; in short: as §2
Escherichia coli [17] = assay: Antimicrobial activity against Escherichia coli ATCC 35218 after 24 hrs by broth micro serial dilution method; assay type: functional; conditions: ATCC 35218, 24 h
In short: (§3)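 This was broth microdilution in autoclaved Mueller-Hinton broth. 150 µL of compound per well was serially diluted […], and 50 µL of test organism was added. Plates were incubated 24 h at 37 °C and optical density was read.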

Escherichia coli [18] = assay: Antimicrobial activity against Escherichia coli ATCC 35218 assessed as diameter of inhibition zone at 20 uM after 24 hrs by Kirby -Baur disc diffusion method; assay type: functional; conditions: ATCC 35218, 24 h, read-out: DIZ
In short: (§4)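 Kirby-Bauer disc diffusion was used. Acetone stocks (160 µM) were serially doubled down to 80, 40 and 20 µM. 4 µL of each went onto 5 mm sterile paper discs, which were dried 30 min at 50 °C. Inoculum was 1.5 × 10⁸ CFU/mL diluted to 3 × 10² CFU/mL, and 50 µL was spread on Mueller-Hinton agar. After 24 h at 37 °C the inhibition-zone diameter was measured. Ciprofloxacin served as positive control.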

Escherichia coli [19] = assay: Antimicrobial activity against Escherichia coli ATCC 35218 assessed as diameter of inhibition zone at 40 uM after 24 hrs by Kirby -Baur disc diffusion method; assay type: functional; conditions: ATCC 35218, 24 h, read-out: DIZ; in short: as §4
Escherichia coli [20] = assay: Antimicrobial activity against Escherichia coli ATCC 35218 assessed as diameter of inhibition zone at 80 uM after 24 hrs by Kirby -Baur disc diffusion method; assay type: functional; conditions: ATCC 35218, 24 h, read-out: DIZ; in short: as §4
Pseudomonas aeruginosa [21] = assay: Antimicrobial activity against Pseudomonas aeruginosa ATCC 15499 after 24 hrs by broth micro serial dilution method; assay type: functional; conditions: ATCC 15499, 24 h; in short: as §3
Pseudomonas aeruginosa [22] = assay: Antimicrobial activity against Pseudomonas aeruginosa ATCC 15499 assessed as diameter of inhibition zone at 20 uM after 24 hrs by Kirby -Baur disc diffusion method; assay type: functional; conditions: ATCC 15499, 24 h, read-out: DIZ; in short: as §4
Pseudomonas aeruginosa [23] = assay: Antimicrobial activity against Pseudomonas aeruginosa ATCC 15499 assessed as diameter of inhibition zone at 40 uM after 24 hrs by Kirby -Baur disc diffusion method; assay type: functional; conditions: ATCC 15499, 24 h, read-out: DIZ; in short: as §4
Pseudomonas aeruginosa [24] = assay: Antimicrobial activity against Pseudomonas aeruginosa ATCC 15499 assessed as diameter of inhibition zone at 80 uM after 24 hrs by Kirby -Baur disc diffusion method; assay type: functional; conditions: ATCC 15499, 24 h, read-out: DIZ; in short: as §4
Salmonella typhi [25] = assay: Antimicrobial activity against Salmonella typhi ATCC 23564 after 24 hrs by broth micro serial dilution method; assay type: functional, Salmonella enterica subsp. enterica serovar Typhi; conditions: Salmonella enterica, ATCC 23564, 24 h
Salmonella typhi [26] = assay: Antimicrobial activity against Salmonella typhi ATCC 23564 assessed as diameter of inhibition zone at 20 uM after 24 hrs by Kirby -Baur disc diffusion method; assay type: functional, Salmonella enterica subsp. enterica serovar Typhi; conditions: Salmonella enterica, ATCC 23564, 24 h; read-out: DIZ
Salmonella typhi [27] = assay: Antimicrobial activity against Salmonella typhi ATCC 23564 assessed as diameter of inhibition zone at 40 uM after 24 hrs by Kirby -Baur disc diffusion method; assay type: functional, Salmonella enterica subsp. enterica serovar Typhi; conditions: Salmonella enterica, ATCC 23564, 24 h; read-out: DIZ
Salmonella typhi [28] = assay: Antimicrobial activity against Salmonella typhi ATCC 23564 assessed as diameter of inhibition zone at 80 uM after 24 hrs by Kirby -Baur disc diffusion method; assay type: functional, Salmonella enterica subsp. enterica serovar Typhi; conditions: Salmonella enterica, ATCC 23564, 24 h; read-out: DIZ
Bacillus cereus [29] = assay: Antimicrobial activity against Bacillus cereus MTCC 7350 after 24 hrs by broth micro serial dilution method; assay type: functional; conditions: MTCC 7350, 24 h; in short: as §3
Bacillus cereus [30] = assay: Antimicrobial activity against Bacillus cereus MTCC 7350 assessed as diameter of inhibition zone at 20 uM after 24 hrs by Kirby -Baur disc diffusion method; assay type: functional; conditions: MTCC 7350, 24 h, read-out: DIZ; in short: as §4
Bacillus cereus [31] = assay: Antimicrobial activity against Bacillus cereus MTCC 7350 assessed as diameter of inhibition zone at 40 uM after 24 hrs by Kirby -Baur disc diffusion method; assay type: functional; conditions: MTCC 7350, 24 h, read-out: DIZ; in short: as §4
Bacillus cereus [32] = assay: Antimicrobial activity against Bacillus cereus MTCC 7350 assessed as diameter of inhibition zone at 80 uM after 24 hrs by Kirby -Baur disc diffusion method; assay type: functional; conditions: MTCC 7350, 24 h, read-out: DIZ; in short: as §4
Staphylococcus aureus [33] = assay: Antimicrobial activity against Staphylococcus aureus ATCC 11632 after 24 hrs by broth micro serial dilution method; assay type: functional; conditions: ATCC 11632, 24 h; in short: as §3
Staphylococcus aureus [34] = assay: Antimicrobial activity against Staphylococcus aureus ATCC 11632 assessed as diameter of inhibition zone at 20 uM after 24 hrs by Kirby -Baur disc diffusion method; assay type: functional; conditions: ATCC 11632, 24 h, read-out: DIZ; in short: as §4
Staphylococcus aureus [35] = assay: Antimicrobial activity against Staphylococcus aureus ATCC 11632 assessed as diameter of inhibition zone at 40 uM after 24 hrs by Kirby -Baur disc diffusion method; assay type: functional; conditions: ATCC 11632, 24 h, read-out: DIZ; in short: as §4
Staphylococcus aureus [36] = assay: Antimicrobial activity against Staphylococcus aureus ATCC 11632 assessed as diameter of inhibition zone at 80 uM after 24 hrs by Kirby -Baur disc diffusion method; assay type: functional; conditions: ATCC 11632, 24 h, read-out: DIZ; in short: as §4

## COc1cc(/C=C/C(O)=C/C(/C=C/c2ccc(O)c(OC)c2)=N/c2ccc(S(=O)(=O)Nc3cc(C)on3)cc2)ccc1O
Mus musculus
  inhibition in vivo at 200 mg/kg: 33.8%
HCT-116
  IC50: 25 µM
QG-56
  IC50: 50 µM
HeLa
  IC50: 50 µM
HepG2
  IC50: 25 µM
Trichoderma viride [1]
  MIC: 80 µM (≈ 48.3 µg/mL)
Trichoderma viride [2]
  zone of inhibition at 20 µM: 9 mm
Trichoderma viride [3]
  zone of inhibition at 40 µM: 11 mm
Trichoderma viride [4]
  zone of inhibition at 80 µM: 13 mm
Curvularia lunata [5]
  MIC: 80 µM (≈ 48.3 µg/mL)
Curvularia lunata [6]
  zone of inhibition at 20 µM: 9 mm
Curvularia lunata [7]
  zone of inhibition at 40 µM: 10 mm
Aspergillus flavus [8]
  MIC: > 80 µM
Curvularia lunata [9]
  zone of inhibition at 80 µM: 11 mm
Aspergillus flavus [10]
  inhibition zone (IZ): inactive
Aspergillus flavus [11]
  zone of inhibition at 40 µM: 9 mm
Aspergillus flavus [12]
  zone of inhibition at 80 µM: 11 mm
Aspergillus niger [13]
  MIC: 40 µM (≈ 24.1 µg/mL)
Aspergillus niger [14]
  inhibition zone (IZ): inactive
Aspergillus niger [15]
  zone of inhibition at 40 µM: 9 mm
Aspergillus niger [16]
  zone of inhibition at 80 µM: 12 mm
Escherichia coli [17]
  MIC: 20 µM (≈ 12.1 µg/mL)
Escherichia coli [18]
  zone of inhibition at 20 µM: 19 mm
Escherichia coli [19]
  zone of inhibition at 40 µM: 21 mm
Escherichia coli [20]
  zone of inhibition at 80 µM: 27 mm
Pseudomonas aeruginosa [21]
  MIC: 20 µM (≈ 12.1 µg/mL)
Pseudomonas aeruginosa [22]
  zone of inhibition at 20 µM: 17 mm
Pseudomonas aeruginosa [23]
  zone of inhibition at 40 µM: 23 mm
Pseudomonas aeruginosa [24]
  zone of inhibition at 80 µM: 25 mm
Salmonella typhi [25]
  MIC: 20 µM (≈ 12.1 µg/mL)
Salmonella typhi [26]
  zone of inhibition at 20 µM: 12 mm
Salmonella typhi [27]
  zone of inhibition at 40 µM: 17 mm
Salmonella typhi [28]
  zone of inhibition at 80 µM: 20 mm
Bacillus cereus [29]
  MIC: 20 µM (≈ 12.1 µg/mL)
Bacillus cereus [30]
  zone of inhibition at 20 µM: 13 mm
Bacillus cereus [31]
  zone of inhibition at 40 µM: 18 mm
Bacillus cereus [32]
  zone of inhibition at 80 µM: 21 mm
Staphylococcus aureus [33]
  MIC: 20 µM (≈ 12.1 µg/mL)
Staphylococcus aureus [34]
  zone of inhibition at 20 µM: 17 mm
Staphylococcus aureus [35]
  zone of inhibition at 40 µM: 21 mm
Staphylococcus aureus [36]
  zone of inhibition at 80 µM: 24 mm
